Source: ChEMBL document CHEMBL1177688, “Synthesis of novel pyrazolic analogues of chalcones and their 3-aryl-4-(3-aryl-4,5-dihydro-1H-pyrazol-5-yl)-1-phenyl-1H-pyrazole derivatives as potential antitumor agents” (2010)

Assays:
Format in all cases: functional
NCI/ADR-RES = assay: Antiproliferative activity against human NCI/ADR-RES cells after 48 hrs by SRB assay
Outline: (§1)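 NCI 60-cell human tumour line panel. Continuous 48 h drug exposure at five concentrations (100, 10, 1.0, 0.1, 0.01 µM). Cell growth estimated by sulforhodamine B protein staining. GI50 = concentration giving 50% reduction in net protein increase versus control cells over the incubation. LC50 = molar concentration killing 50% of cells.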

MDA-MB-231 = assay: Antiproliferative activity against human MDA-MB-231 cells after 48 hrs by SRB assay; conditions: MDA-MB-231, 48 h; outline: as §1
SW-620 = assay: Antiproliferative activity against human SW620 cells after 48 hrs by SRB assay; conditions: SW-620, 48 h
Outline: (§2)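 NCI 60-cell-line human tumour panel, secondary five-dose screen. Compounds tested at 100, 10, 1.0, 0.1 and 0.01 µM with 48 h continuous exposure. Cell growth was estimated by sulforhodamine B protein staining. GI50 is the concentration giving a 50% reduction in net protein increase relative to untreated control cells over the incubation. TGI and LC50 were also derived.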

Malme-3M = assay: Antiproliferative activity against human MALME-3M cells after 48 hrs by SRB assay; conditions: for CC50: read-out: LC50 (the source's name); outline: as §2
SNB-75 = assay: Antiproliferative activity against human SNB75 cells after 48 hrs by SRB assay; conditions: SNB-75, 48 h; outline: as §2
OVCAR-4 = assay: Antiproliferative activity against human OVCAR4 cells after 48 hrs by SRB assay; conditions: OVCAR-4, 48 h, read-out: LC50 (the source's name); outline: as §2
MDA-MB-468 = assay: Antiproliferative activity against human MDA-MB-468 cells after 48 hrs by SRB assay; conditions: MDA-MB-468, 48 h; for CC50: read-out: LC50 (the source's name); outline: as §2
U-251 = assay: Antiproliferative activity against human U251 cells after 48 hrs by SRB assay; conditions: U-251, 48 h; outline: as §1
Hs-578T = assay: Antiproliferative activity against human Hs 578T cells after 48 hrs by SRB assay; conditions: read-out: LC50 (the source's name); outline: as §2
NCI-H460 = assay: Antiproliferative activity against human NCI-H460 cells after 48 hrs by SRB assay; conditions: NCI-H460, 48 h; outline: as §2
PC-3 = assay: Antiproliferative activity against human PC3 cells after 48 hrs by SRB assay; conditions: PC-3, 48 h; outline: as §2
SK-MEL-2 = assay: Antiproliferative activity against human SK-MEL-2 cells after 48 hrs by SRB assay; conditions: SK-MEL-2, 48 h; for CC50: read-out: LC50 (the source's name); outline: as §2
ACHN = assay: Antiproliferative activity against human ACHN cells after 48 hrs by SRB assay; outline: as §1
COLO 205 = assay: Antiproliferative activity against human COLO205 cells after 48 hrs by SRB assay; conditions: COLO 205, 48 h; outline: as §1
OVCAR-8 = assay: Antiproliferative activity against human OVCAR8 cells after 48 hrs by SRB assay; conditions: OVCAR-8, 48 h; for CC50: read-out: LC50 (the source's name); outline: as §2
CCRF-CEM = assay: Antiproliferative activity against human CCRF-CEM cells after 48 hrs by SRB assay; conditions: read-out: LC50 (the source's name); outline: as §2
HL-60 = assay: Antiproliferative activity against human HL-60(TB) cells after 48 hrs by SRB assay; conditions: HL-60, 48 h; outline: as §2
K562 = assay: Antiproliferative activity against human K562 cells after 48 hrs by SRB assay; conditions: K562, 48 h; outline: as §2
786-0 = assay: Antiproliferative activity against human 786-0 cells after 48 hrs by SRB assay; conditions: 786-0, 48 h; outline: as §2
MOLT-4 = assay: Antiproliferative activity against human MOLT4 cells after 48 hrs by SRB assay; conditions: MOLT-4, 48 h; outline: as §2
OVCAR-3 = assay: Antiproliferative activity against human OVCAR-3 cells after 48 hrs by SRB assay; conditions: OVCAR-3, 48 h; outline: as §2
HOP-62 = assay: Antiproliferative activity against human HOP62 cells after 48 hrs by SRB assay; conditions: HOP-62, 48 h; outline: as §2
[1] = read-out: LC50 (the source's name)

SMILES: COc1ccc(C2=NN(C(C)=O)C(c3cn(-c4ccccc4)nc3-c3ccc(Cl)cc3)C2)cc1 (stereo unspecified)
- GI50 (NCI/ADR-RES): 1.8 µM
- GI50 (MDA-MB-231): 1.88 µM
- GI50 (SW-620): 3.48 µM
- CC50 (SW-620; [1]): > 100 µM
- CC50 (Malme-3M): > 100 µM
- GI50 (SNB-75): 2.76 µM
- LC50 (50% lethal concentration) (SNB-75): > 100 µM
- CC50 (OVCAR-4): > 100 µM
- CC50 (MDA-MB-468): > 100 µM
- GI50 (U-251): 1.71 µM
- CC50 (Hs-578T): > 100 µM
- GI50 (NCI-H460): 1.98 µM
- GI50 (PC-3): 2.35 µM
- CC50 (PC-3; [1]): > 100 µM
- CC50 (SK-MEL-2): > 100 µM
- GI50 (ACHN): 1.82 µM
- GI50 (COLO 205): 2.16 µM
- CC50 (OVCAR-8): > 100 µM

SMILES: O=C(/C=C/c1cn(-c2ccccc2)nc1-c1ccc([N+](=O)[O-])cc1)c1ccc(Cl)cc1
- CC50 (CCRF-CEM): > 100 µM
- GI50 (NCI/ADR-RES): 4.64 µM
- CC50 (NCI/ADR-RES; [1]): > 100 µM
- GI50 (HL-60): > 100 µM
- CC50 (HL-60; [1]): > 100 µM
- GI50 (MDA-MB-231): 2.45 µM
- CC50 (MDA-MB-231; [1]): > 100 µM
- GI50 (Malme-3M): 2.44 µM
- CC50 (Malme-3M): > 100 µM
- GI50 (SNB-75): 1.55 µM
- LC50 (50% lethal concentration) (SNB-75): 24 µM
- GI50 (K562): 0.09 µM
- CC50 (K562; [1]): > 100 µM
- GI50 (786-0): 3.94 µM
- CC50 (786-0; [1]): > 100 µM
- GI50 (MOLT-4): 0.87 µM
- CC50 (MOLT-4; [1]): > 100 µM
- GI50 (MDA-MB-468): 2.91 µM
- CC50 (MDA-MB-468): > 100 µM
- GI50 (U-251): 2.09 µM
- CC50 (U-251; [1]): > 100 µM
- CC50 (NCI-H460; [1]): > 100 µM
- GI50 (OVCAR-3): 1.96 µM
- CC50 (OVCAR-3; [1]): > 100 µM
- GI50 (SK-MEL-2): 6.99 µM
- CC50 (SK-MEL-2): 57.9 µM
- GI50 (HOP-62): 26 µM
- CC50 (HOP-62; [1]): > 100 µM
- GI50 (ACHN): 4.27 µM
- CC50 (ACHN; [1]): > 100 µM
- GI50 (COLO 205): 2.09 µM
- GI50 (OVCAR-8): 6.32 µM
- CC50 (OVCAR-8): > 100 µM
